# Published values gathered from unrelated publications.
# Compare with care: the assays were run in different laboratories.
# Target: Membrane-associated tyrosine- and threonine-specific cdc2-inhibitory kinase (PKMYT1, Homo sapiens, UniProt Q99640)
# One construct used (Q99640 1-499): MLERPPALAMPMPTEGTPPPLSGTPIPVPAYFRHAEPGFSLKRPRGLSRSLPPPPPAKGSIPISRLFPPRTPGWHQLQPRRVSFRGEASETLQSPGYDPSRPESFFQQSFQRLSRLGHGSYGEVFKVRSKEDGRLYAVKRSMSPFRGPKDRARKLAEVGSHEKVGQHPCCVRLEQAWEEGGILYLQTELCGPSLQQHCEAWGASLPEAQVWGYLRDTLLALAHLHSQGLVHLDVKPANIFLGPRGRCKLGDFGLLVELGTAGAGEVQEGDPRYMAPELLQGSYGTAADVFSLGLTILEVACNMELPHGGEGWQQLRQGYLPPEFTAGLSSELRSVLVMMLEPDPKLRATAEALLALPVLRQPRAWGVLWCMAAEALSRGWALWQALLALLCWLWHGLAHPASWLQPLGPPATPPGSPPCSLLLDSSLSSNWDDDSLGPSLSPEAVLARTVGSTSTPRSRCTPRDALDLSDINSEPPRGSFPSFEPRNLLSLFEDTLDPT
Structure (SMILES),effect on,mode,technique,tested at,quantity,value
C=CCn1c(=O)c2cnc(Nc3ccc(N4CCN(C)CC4)cc3)nc2n1-c1cccc(C(C)(C)O)n1,thermal stability,,DSF,100 µM,ΔTm,3 °C
CC(C)(C)c1nc2c(s1)c1nc(N)ncc1c1ccc(NS(=O)(=O)c3c(F)cccc3F)c(F)c12,enzyme activity,inhibitor,radiometric,1 µM,remaining activity,84%
Cc1ccc(C(=O)Nc2ccc(CN3CCN(C)CC3)c(C(F)(F)F)c2)cc1C#Cc1cnc2cccnn12,enzyme activity,inhibitor,,23.5 nM,remaining activity,84%
CNCc1ccccc1-c1csc([C@H](C)Nc2nc(C)nc3cc(OC)c(OC)cc23)c1,cell-free assay,,competition with immobilised ligand,1 µM,remaining binding,100%
O=C(Nc1cnn(-c2csc(C(=O)NC3COC3)c2)c1)Nc1ccccc1Cl,enzyme activity,inhibitor,,5 µM,remaining activity,87%
c1cnn2ncc(-c3ccnc(N4CCC45COC5)n3)c2c1,binding,,,1 µM,remaining binding,97%
CC(C)(C)c1nc(-c2cccc(NS(=O)(=O)c3c(F)cccc3F)c2F)c(-c2ccnc(N)n2)s1,enzyme activity,inhibitor,radiometric,1 µM,remaining activity,88%
O=C(Nc1cnn(-c2csc(C(=O)NC3COC3)c2)c1)Nc1c(F)cccc1Cl,enzyme activity,inhibitor,,5 µM,remaining activity,89.6%
C[C@H](NC(=O)c1cnc2n1[C@](C)(Cc1ccc(C#N)cc1)C(=O)N2c1cc(Cl)c(F)c(Cl)c1)C(=O)NC1(c2ccccn2)CC1,cell-free assay,,competition with immobilised ligand,1 µM,remaining binding,79%
C[C@@H]1CCN(c2nccc(-c3cnn4ncccc34)n2)C1,binding,,,1 µM,remaining binding,99%
Nc1ncnc2occ(-c3ccc(NC(=O)Nc4cc(C(F)(F)F)ccc4F)cc3)c12,cell-free assay,inhibitor,,20 µM,remaining signal,75%
